Experimental data reported in ChEMBL document CHEMBL1138144 (J Med Chem, 2006).

Legend:
[1] = target: T1, Sodium-dependent serotonin transporter (Homo sapiens, UniProt P31645); assay: Inhibition of [3H] serotonin uptake into human SERT expressed in HEK293 cells; format: functional, cell-based
In short: (§1)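 Confluent HEK293 cells expressing hDAT or hSERT, scraped into Krebs-HEPES. Preincubated 10 min at 25°C with compound (0.1% DMSO final). Uptake started with [3H]dopamine or [3H]serotonin (20 nM final) and stopped after 10 min by filtration on PEI-soaked GF/C filters. Non-specific uptake: 5 µM mazindol (DAT) or 5 µM imipramine (SERT). IC50 from triplicate 6-concentration curves, 2–3 independent determinations.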

[2] = target: T2, Sodium-dependent dopamine transporter (Homo sapiens, UniProt Q01959); assay: Displacement of [125I]RTI-55 from human DAT expressed in HEK293 cells; format: cell-based
In short: (§2)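 Membranes from HEK293 cells expressing hDAT or hSERT, grown to 80% confluence, lysed in 2 mM HEPES/1 mM EDTA, spun and resuspended in 0.32 M sucrose. About 10–15 µg protein preincubated 10 min with compound in Krebs-HEPES pH 7.4 (0.1% DMSO final). Filtered on GF/C. Non-specific binding: 5 µM mazindol (DAT) or 5 µM imipramine (SERT). Duplicates, 2–3 experiments, IC50 converted to Ki by Cheng-Prusoff.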

[3] = target: T1, Sodium-dependent serotonin transporter; assay: Displacement of [125I]RTI-55 from human SERT expressed in HEK293 cells; format: cell-based; in short: as §2
[4] = target: T2, Sodium-dependent dopamine transporter; assay: Inhibition of [3H] dopamine uptake into human DAT expressed in HEK293 cells; format: functional, cell-based; in short: as §1
[5] = target: T3, Sodium-dependent noradrenaline transporter (Homo sapiens, UniProt P23975); assay: Inhibition of [3H] norepinephrine uptake into human NET expressed in HEK293 cells; format: functional, cell-based
[6] = target: T3, Sodium-dependent noradrenaline transporter; assay: Displacement of [125I]RTI-55 from human NET expressed in HEK293 cells; format: cell-based
D(1A) dopamine receptor = D(1A) dopamine receptor (Homo sapiens, UniProt P21728); assay: Inhibitory activity against dopamine D1
[7] = target: T4, 5-hydroxytryptamine receptor 2C (Homo sapiens, UniProt P28335); assay: Inhibitory activity against 5HT1C
T4 sequence (P28335 whole entry): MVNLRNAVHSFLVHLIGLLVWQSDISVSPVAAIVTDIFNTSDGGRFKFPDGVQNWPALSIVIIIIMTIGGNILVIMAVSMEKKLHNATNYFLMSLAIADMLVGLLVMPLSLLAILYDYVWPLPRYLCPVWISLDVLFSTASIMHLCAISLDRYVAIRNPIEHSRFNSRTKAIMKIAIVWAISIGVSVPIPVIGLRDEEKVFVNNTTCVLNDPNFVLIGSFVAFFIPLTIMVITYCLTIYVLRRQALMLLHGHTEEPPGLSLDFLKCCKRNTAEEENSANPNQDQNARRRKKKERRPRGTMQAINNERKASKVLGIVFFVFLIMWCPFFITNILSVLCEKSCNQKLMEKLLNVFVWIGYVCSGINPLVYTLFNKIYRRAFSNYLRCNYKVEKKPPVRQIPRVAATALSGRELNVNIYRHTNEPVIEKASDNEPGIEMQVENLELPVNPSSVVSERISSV

D(2) dopamine receptor = D(2) dopamine receptor (Homo sapiens, UniProt P14416); assay: Inhibitory activity against dopamine D2
[8] = target: 5-hydroxytryptamine receptor 1B (Homo sapiens, UniProt P28222); assay: Inhibitory activity against 5HT1B
[9] = target: T5, 5-hydroxytryptamine receptor 1A (Homo sapiens, UniProt P08908); assay: Inhibitory activity against 5HT1A
T5 sequence (P08908 whole entry): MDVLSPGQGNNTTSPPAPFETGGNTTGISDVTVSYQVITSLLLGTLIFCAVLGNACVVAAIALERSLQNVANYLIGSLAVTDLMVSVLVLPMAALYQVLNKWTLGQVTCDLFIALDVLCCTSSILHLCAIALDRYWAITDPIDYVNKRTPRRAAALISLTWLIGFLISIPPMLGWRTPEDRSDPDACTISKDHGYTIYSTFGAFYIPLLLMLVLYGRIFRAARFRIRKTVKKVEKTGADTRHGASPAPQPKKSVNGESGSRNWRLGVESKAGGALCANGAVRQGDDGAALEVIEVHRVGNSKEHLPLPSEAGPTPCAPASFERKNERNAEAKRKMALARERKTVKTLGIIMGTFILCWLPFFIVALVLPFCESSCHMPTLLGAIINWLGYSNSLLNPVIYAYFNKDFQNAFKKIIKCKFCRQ

D(3) dopamine receptor = D(3) dopamine receptor (Homo sapiens, UniProt P35462); assay: Inhibitory activity against dopamine D3
D(3) dopamine receptor, sequence (P35462 whole entry): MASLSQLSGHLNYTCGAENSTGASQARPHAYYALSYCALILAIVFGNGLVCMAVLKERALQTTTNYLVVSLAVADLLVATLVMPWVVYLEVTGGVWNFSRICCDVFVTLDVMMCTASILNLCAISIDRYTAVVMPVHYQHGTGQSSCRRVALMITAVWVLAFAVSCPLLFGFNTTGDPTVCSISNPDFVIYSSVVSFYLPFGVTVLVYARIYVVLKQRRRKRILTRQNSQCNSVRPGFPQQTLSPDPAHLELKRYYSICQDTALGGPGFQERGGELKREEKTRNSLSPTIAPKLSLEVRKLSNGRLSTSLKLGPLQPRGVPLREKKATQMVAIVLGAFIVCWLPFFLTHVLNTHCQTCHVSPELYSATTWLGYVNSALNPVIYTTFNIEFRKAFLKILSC

D(1A) dopamine receptor, sequence (P21728 whole entry): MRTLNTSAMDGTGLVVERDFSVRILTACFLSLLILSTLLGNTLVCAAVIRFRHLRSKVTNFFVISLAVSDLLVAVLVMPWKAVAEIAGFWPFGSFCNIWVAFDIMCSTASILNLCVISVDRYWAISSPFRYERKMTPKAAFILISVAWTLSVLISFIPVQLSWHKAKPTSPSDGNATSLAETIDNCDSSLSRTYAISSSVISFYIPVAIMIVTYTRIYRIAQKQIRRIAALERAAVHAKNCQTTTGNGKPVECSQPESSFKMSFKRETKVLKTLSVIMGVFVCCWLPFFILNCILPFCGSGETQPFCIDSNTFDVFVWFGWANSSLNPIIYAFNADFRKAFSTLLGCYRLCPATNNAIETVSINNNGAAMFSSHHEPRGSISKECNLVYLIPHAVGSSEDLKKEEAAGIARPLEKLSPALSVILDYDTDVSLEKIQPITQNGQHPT
T2 sequence (Q01959 whole entry): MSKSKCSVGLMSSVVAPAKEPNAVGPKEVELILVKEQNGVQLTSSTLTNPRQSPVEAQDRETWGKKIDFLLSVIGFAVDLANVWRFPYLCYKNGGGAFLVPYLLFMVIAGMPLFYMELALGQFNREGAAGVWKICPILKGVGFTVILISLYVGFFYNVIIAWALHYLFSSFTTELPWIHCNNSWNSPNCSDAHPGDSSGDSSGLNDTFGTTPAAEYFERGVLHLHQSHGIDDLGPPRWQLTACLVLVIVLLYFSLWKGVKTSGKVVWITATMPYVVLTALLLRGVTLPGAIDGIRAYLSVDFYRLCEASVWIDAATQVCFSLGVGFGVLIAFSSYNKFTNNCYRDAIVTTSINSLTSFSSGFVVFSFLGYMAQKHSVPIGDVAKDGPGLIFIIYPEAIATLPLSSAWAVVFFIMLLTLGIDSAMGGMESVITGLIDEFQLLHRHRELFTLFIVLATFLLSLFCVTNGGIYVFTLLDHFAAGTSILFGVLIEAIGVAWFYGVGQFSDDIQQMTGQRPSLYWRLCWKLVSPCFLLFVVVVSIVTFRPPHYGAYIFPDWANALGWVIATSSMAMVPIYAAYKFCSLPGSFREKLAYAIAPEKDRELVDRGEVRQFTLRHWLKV
T3 sequence (P23975 whole entry): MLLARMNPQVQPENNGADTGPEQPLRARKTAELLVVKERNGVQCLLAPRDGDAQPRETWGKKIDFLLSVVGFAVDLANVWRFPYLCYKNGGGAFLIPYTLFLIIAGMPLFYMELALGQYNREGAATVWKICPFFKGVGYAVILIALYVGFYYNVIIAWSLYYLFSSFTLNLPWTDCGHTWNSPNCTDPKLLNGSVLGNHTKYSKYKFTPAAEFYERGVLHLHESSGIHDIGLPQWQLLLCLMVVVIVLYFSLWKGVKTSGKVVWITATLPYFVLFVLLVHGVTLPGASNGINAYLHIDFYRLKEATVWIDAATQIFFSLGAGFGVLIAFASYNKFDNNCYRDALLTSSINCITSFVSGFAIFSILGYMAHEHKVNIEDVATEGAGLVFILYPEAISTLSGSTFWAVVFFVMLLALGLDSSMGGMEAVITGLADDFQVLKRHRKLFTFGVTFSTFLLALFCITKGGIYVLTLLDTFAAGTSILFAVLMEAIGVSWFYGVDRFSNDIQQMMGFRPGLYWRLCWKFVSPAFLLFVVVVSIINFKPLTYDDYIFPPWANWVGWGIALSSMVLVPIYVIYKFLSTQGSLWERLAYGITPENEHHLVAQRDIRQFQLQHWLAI
T1 sequence (P31645 whole entry): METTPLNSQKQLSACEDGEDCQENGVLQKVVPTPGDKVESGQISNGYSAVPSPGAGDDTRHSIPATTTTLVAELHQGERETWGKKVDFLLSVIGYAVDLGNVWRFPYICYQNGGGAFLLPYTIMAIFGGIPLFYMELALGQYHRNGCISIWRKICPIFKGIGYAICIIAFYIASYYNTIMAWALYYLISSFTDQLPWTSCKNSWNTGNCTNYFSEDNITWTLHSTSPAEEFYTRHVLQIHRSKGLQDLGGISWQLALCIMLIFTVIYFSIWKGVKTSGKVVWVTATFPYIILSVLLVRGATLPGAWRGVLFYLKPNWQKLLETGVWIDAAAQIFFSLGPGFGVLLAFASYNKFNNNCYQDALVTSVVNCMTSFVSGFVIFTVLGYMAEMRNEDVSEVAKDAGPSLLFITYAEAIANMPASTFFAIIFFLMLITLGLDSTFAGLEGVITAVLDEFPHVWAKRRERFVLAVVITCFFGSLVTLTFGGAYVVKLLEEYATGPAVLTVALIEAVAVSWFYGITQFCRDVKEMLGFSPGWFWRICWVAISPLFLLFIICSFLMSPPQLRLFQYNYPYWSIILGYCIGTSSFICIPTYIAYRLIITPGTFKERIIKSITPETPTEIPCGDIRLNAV
D(2) dopamine receptor, sequence (P14416 whole entry): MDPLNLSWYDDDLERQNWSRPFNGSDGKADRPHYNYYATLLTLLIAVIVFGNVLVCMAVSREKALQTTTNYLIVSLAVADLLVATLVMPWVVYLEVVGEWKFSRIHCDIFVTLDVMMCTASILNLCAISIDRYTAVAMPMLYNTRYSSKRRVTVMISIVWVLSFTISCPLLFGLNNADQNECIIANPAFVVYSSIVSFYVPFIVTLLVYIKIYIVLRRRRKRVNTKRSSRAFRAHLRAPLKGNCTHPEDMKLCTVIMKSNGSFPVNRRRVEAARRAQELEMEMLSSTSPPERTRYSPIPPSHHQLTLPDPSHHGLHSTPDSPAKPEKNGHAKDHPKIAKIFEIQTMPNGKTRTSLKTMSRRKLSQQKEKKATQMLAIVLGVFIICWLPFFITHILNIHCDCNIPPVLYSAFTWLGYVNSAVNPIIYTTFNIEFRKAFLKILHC
5-hydroxytryptamine receptor 1B, sequence (P28222 whole entry): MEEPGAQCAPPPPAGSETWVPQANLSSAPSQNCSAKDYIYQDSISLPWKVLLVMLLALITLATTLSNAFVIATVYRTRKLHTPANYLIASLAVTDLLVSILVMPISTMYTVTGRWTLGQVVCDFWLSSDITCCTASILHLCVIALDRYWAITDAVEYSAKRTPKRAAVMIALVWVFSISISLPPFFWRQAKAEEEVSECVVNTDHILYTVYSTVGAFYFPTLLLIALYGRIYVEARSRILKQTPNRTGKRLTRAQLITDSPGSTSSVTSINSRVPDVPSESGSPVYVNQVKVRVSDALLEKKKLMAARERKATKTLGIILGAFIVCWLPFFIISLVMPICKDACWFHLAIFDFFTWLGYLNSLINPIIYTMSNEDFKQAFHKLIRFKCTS

SMILES | IC50 [1] [nM] | Ki [2] [nM] | Ki [3] [µM] | IC50 [4] [nM] | IC50 [5] [nM] | Ki [6] [nM] | IC50 (D(1A) dopamine receptor) [µM] | IC50 [7] [µM] | IC50 (D(2) dopamine receptor) [µM] | IC50 [8] [µM] | IC50 [9] [µM] | IC50 (D(3) dopamine receptor) [µM]
CCCC(C(=O)c1ccc(I)cc1)N1CCCC1 (stereo unspecified) | 197 | 81.4 | 0.301 | 32 | 46.5 | 310 |  |  |  |  |  | 
C#CCC(C(=O)c1ccc(C)cc1)N1CCCC1 (stereo unspecified) |  | 2310 | > 10 | 231 | 350 | 4100 |  |  |  |  |  | 
C=CCC(C(=O)c1ccc(C)cc1)N1CCCC1 (stereo unspecified) |  | 90.5 | > 10 | 55 | 88 | 1400 |  |  |  |  |  | 
CCCC(C(=O)c1ccc(Cl)c(Cl)c1)N1CCCC1 (stereo unspecified) | 600 | 11.5 | 0.199 | 43 | 21 | 37.8 |  |  |  |  |  | 
CCCC(C(=O)c1ccc(CO)cc1)N1CCCC1 (stereo unspecified) |  | 48.7 | > 10 | 44.3 | 12.4 | 150 |  |  |  |  |  | 
CC#Cc1ccc(C(=O)C(CCC)N2CCCC2)cc1 (stereo unspecified) | 3300 | 61 | 6.7 | 11.8 | 19.3 | 69.8 |  |  |  |  |  | 
CCCC(C(=O)c1cccc(C)c1)N1CCCC1 (stereo unspecified) |  | 51 | 5.9 | 62.9 | 9.4 | 216 | > 10 | > 10 | > 10 | > 10 | > 10 | > 10
CCCC(C(=O)c1ccc(Br)cc1)N1CCCC1 (stereo unspecified) | 1050 | 51 | 0.83 | 39.5 | 83 | 386 | > 10 | > 10 | > 10 | > 10 | > 10 | > 10
CCCCNC(CCC)C(=O)c1ccc(Cl)c(Cl)c1 (stereo unspecified) | > 10000 | 520 | 5.08 | 1190 | 2520 | 4200 |  |  |  |  |  | 
CCCC(C(=O)c1ccc(OC)cc1)N1CCCC1 (stereo unspecified) | 2430 | 329 | 4.08 | 283 | 235 | 2600 | > 10 | > 10 | > 10 | > 10 | > 10 | > 10
CCCC(CN1CCCC1)C(=O)c1ccc(C)cc1 (stereo unspecified) | 4800 | > 10000 | 4.1 |  |  | > 10000 |  |  |  |  |  | 
CCCC(C(=O)c1ccc(O)cc1)N1CCCC1 (stereo unspecified) |  | 125 | > 10 | 49.7 | 86.7 | 1290 | > 10 | > 10 | > 10 | > 10 | > 10 | > 10
CCC(C(=O)c1ccc(Cl)c(Cl)c1)N1CCCC1 (stereo unspecified) | 441 |  | 0.81 |  | 18.5 | 262 |  |  |  |  |  | 
C=CCC(C(=O)c1ccc(Cl)c(Cl)c1)N1CCCC1 (stereo unspecified) | 440 | 39.9 | 1.06 | 18.3 | 24.9 | 509 |  |  |  |  |  | 
CCCC(C(=O)c1ccc(C#N)cc1)N1CCCC1 (stereo unspecified) |  | 5900 | > 10 | 1000 |  | > 10000 |  |  |  |  |  | 
CCCC(C(=O)c1ccc(C)cc1)N1CCCC1 (stereo unspecified) [PYROVALERONE] | 2780 | 21.4 | 3.77 | 52 | 28.3 | 195 |  |  |  |  |  | 
CCCC(C(=O)c1ccc2ccccc2c1)N1CCCC1 (stereo unspecified) | 46 | 20.1 | 0.0331 | 40 | 11.7 | 136 | > 10 | > 10 | > 10 | > 10 | > 10 | > 10
CCCC(C(=O)c1ccccc1)N1CCCC1 (stereo unspecified) |  | 33.7 | > 10 | 52.3 | 56 | 199 |  |  |  |  |  | 

SMILES | IC50 [1] [nM] | Ki [2] [nM] | Ki [3] [µM] | IC50 [4] [nM] | IC50 [5] [nM] | Ki [6] [nM] | IC50 (D(1A) dopamine receptor) [µM] | IC50 [7] [µM] | IC50 (D(2) dopamine receptor) [µM] | IC50 [8] [µM] | IC50 [9] [µM] | IC50 (D(3) dopamine receptor) [µM]
CCCC(C(=O)c1ccc(OC)c(OC)c1)N1CCCC1 (stereo unspecified) | 1540 | > 10000 | 7.46 |  |  | > 10000 |  |  |  |  |  | 
CCCC(C(=O)c1ccc(NC(C)=O)cc1)N1CCCC1 (stereo unspecified) |  | 30.2 | > 10 | 67.9 | 317 | 4000 | > 10 | > 10 | > 10 | > 10 | > 10 | > 10
CCC(CC(=O)c1ccc(Cl)c(Cl)c1)N1CCCC1 (stereo unspecified) | 1780 | 8440 | 3.9 | > 10000 |  | > 10000 | > 10 | > 10 | > 10 | > 10 | > 10 | > 10
CCC(CC(=O)c1ccc(C)cc1)N1CCCC1 (stereo unspecified) |  | > 10000 | > 10 |  |  | > 10000 | > 10 | > 10 | > 10 | > 10 | > 10 | > 10
CCCC(C(=O)c1ccc(F)cc1)N1CCCC1 (stereo unspecified) |  | 82 | > 10 | 185 | 171 | 830 |  |  |  |  |  | 
CCCC(CN1CCCC1)C(=O)c1ccc(Cl)c(Cl)c1 (stereo unspecified) | 710 | 1530 | 0.63 | 2900 |  | > 10000 |  |  |  |  |  | 
CCCC(C(=O)c1ccc([N+](=O)[O-])cc1)N1CCCC1 (stereo unspecified) | 1110 | 266 | 2.46 | 1110 | 531 | 2690 |  |  |  |  |  | 
Cc1ccc(C(=O)C(CC(C)C)N2CCCC2)cc1 (stereo unspecified) | 2040 | 13.7 | 2.87 | 5.9 | 18 | 259 |  |  |  |  |  | 
CCCC(C(=O)c1ccc(C(=O)OC)cc1)N1CCCC1 (stereo unspecified) | 2350 | 360 | 3.65 | 154 |  | 1140 |  |  |  |  |  | 
CCCC(C(O)c1ccc(C)cc1)N1CCCC1 (mixture of isomers) |  | > 10000 | > 10 |  |  | > 10000 |  |  |  |  |  | 
CCCC(C(=O)c1ccc(C(F)(F)F)cc1)N1CCCC1 (stereo unspecified) | 1030 | > 10000 | 0.959 |  |  | > 10000 | > 10 | > 10 | > 10 | > 10 | > 10 | > 10
CCC[C@H](C(=O)c1ccc(C)cc1)N1CCCC1 |  |  | > 10 | 1790 |  | > 10000 |  |  |  |  |  | 
CCCC(C(=O)c1cccc(I)c1)N1CCCC1 (stereo unspecified) | 1070 | 109 | 1.4 | 52 | 81 | 670 |  |  |  |  |  | 
CCCC(C(=O)c1ccc(O)c(O)c1)N1CCCC1 (stereo unspecified) |  | 84 | > 10 | 42 | 7.6 | 219 |  |  |  |  |  | 
CCCC(C(=O)c1ccc(-c2ccco2)cc1)N1CCCC1 (stereo unspecified) | 2180 | 105 | 3.33 | 122 | 93 | 95 |  |  |  |  |  | 
CCCC(C(=O)c1ccc(-c2cccn2C)cc1)N1CCCC1 (stereo unspecified) |  | 3850 | > 10 | 5400 |  | > 10000 |  |  |  |  |  | 
CCCC(C(=O)c1ccc(Cl)c(Cl)c1)N1CCCCC1 (stereo unspecified) | > 10000 | 144 | 2.46 | 666 | 800 | 2350 |  |  |  |  |  | 
